How the values were obtained:
[1] = biological target: T1, BCRP (Homo sapiens, UniProt Q9UNQ0); experiment: Glucuronide excretion in HeLa1A1 cells with DIPY; assay type: cell-based; details: CA 10 μM, DIPY 5 or 20 μM
T1 sequence (Q9UNQ0 1-655): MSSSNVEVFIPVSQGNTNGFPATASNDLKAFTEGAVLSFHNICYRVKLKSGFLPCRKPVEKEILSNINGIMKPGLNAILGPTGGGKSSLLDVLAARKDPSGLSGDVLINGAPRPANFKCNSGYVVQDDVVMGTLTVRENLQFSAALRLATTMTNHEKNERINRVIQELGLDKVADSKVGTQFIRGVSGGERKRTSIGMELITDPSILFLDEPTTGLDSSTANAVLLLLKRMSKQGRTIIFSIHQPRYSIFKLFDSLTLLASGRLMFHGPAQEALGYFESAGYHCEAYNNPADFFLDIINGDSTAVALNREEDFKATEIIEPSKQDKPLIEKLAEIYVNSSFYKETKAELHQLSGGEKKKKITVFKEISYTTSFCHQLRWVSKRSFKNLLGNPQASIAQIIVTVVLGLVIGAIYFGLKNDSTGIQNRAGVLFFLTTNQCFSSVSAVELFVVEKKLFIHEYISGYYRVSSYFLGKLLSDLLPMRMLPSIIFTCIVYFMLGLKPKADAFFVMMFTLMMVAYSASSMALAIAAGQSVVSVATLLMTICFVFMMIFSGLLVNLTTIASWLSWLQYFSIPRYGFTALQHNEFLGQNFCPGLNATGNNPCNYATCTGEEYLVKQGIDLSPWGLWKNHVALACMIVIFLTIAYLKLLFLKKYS
Summary of the method: (§1)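 HeLa cells overexpressing UGT1A1 grown in DMEM/10% FBS, seeded 2 × 10^5 cells/well and used near 90% confluence after HBSS washes. Exposed at 37 °C to test compound 10 μM in HBSS with inhibitor 5 or 20 μM or vehicle. Medium sampled at 0.5, 1, 1.5 and 2 h; cells lysed at 2 h in 50% methanol. Excretion rate, CLapp (ER/intracellular concentration) and fmet calculated; triplicate.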

[2] = system: MRPs; experiment: Glucuronide excretion in HeLa1A1 cells with MK571; assay type: cell-based; details: CA 10 μM, MK571 5 or 20 μM
Summary of the method: as §1

| Compound | CA-O-glucuronide excretion [1] | fmet values [1] | intracellular amounts of glucuronide levels [1] | fmet value [2] | intracellular accumulation of glucuronide [2] |
| --- | --- | --- | --- | --- | --- |
| OCCN(CCO)c1nc(N2CCCCC2)c2nc(N(CCO)CCO)nc(N3CCCCC3)c2n1 [DIPY, dipyridamole] | moderate decrease | significant decrease | statistical increase | – | – |
| CN(C)C(=O)CCSC(SCCC(=O)O)c1cccc(/C=C/c2ccc3ccc(Cl)cc3n2)c1 (centres unmarked) [MK571] | – | – | – | significant reduction | elevated |
